# Source: PubChem BioAssay
# FN deposition inh: fibronectin deposition inhibition | AH1F fibroblasts, Alexa488-fibronectin deposition fluorescence, overnight | inhibition, % at 12.6 µM | actives 0.086% (n = 350,000) | AID 743247;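 active means mean inhibition across replicates of 30% or more, regardless of how many single replicates reach that level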;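 further: positive control wells lacked labelled fibronectin entirely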
#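 Material: AH1F fibroblasts assembling fluorescent fibronectin matrix; amount: 10000 AH1F cells/well; medium: DMEM, 2% serum; reagent: Alexa488-fibronectin, 24 nM final in well; dosing: single compound dose, delivered by pin transfer; incubation: 1 h adhesion, overnight exposure; detection: fluorescence after three HBSS washes, excitation 485 nm, emission 525 nm; measure: fibronectin deposition inhibition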
# EWS-Fli block: EWS/Fli transcriptional activity inhibition; A673 NR0B1-luciferase reporter, viability-normalised; inhibition, % at 12.6 µM; actives 0.67% (n = 350,000); AID 651661;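 active means mean inhibition of at least 50% after viability correction, with every replicate also passing that limit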;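 further: firefly luciferase signal divided by Alamar Blue viability fluorescence both relative to DMSO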
# CFTR F508del cor: CFTR F508del correction in bronchial cells | CFBE cells, YFP halide quenching; stimulated with forskolin plus potentiator P3; % fluorescence drop versus neutral controls | activity (quench increase), % at 7.58 µM | actives 0.36% (n = 350,000);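 active means mean added fluorescence quench of at least 8% versus neutral control, with both replicates also reaching 8%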;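 further: cells transiently co-express mutant CFTR-F508del with the halide-sensitive YFP; corrector assay measuring rescue of mutant channel to the surface after 24 h compound exposure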
# HIV Env fusion: inhibitors of HIV Env-mediated cell fusion | HeLa-JRFL Env/CEM21 cell fusion, luciferase | inhibition, % at 12.3 µM | actives 1.1% (n = 360,000) | AID 651610;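 active means mean replicate inhibition score of at least 50 and every replicate individually at or above 50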;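 further: 0% = plate neutral controls and 100% = maraviroc near 300 nM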
# PGC1a acetyl inh: lowers PGC1a acetylation signal in U2OS cells; AID 651687; actives 0.17% (n = 350,000); AlphaScreen anti-acetyl-lysine; with virally co-expressed GCN5 acetyltransferase; inhibition, % at 15.6 µM;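 active means every replicate shows inhibition of at least 40%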;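 further: 0% = neutral control wells and 100% = positive control wells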
# PAX8 inh HTS: PAX8 transcriptional activity inhibition; RMG-I TPO-luciferase reporter, SteadyGlo, 24 h; inhibition, % at 12.6 µM; actives 1.2% (n = 360,000); AID 652154;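 active means mean replicate inhibition at least 60% with every replicate also reaching 60%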;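 further: luciferase light reporting Pax8 driven TPO promoter activity; plate controls were median of neutral control wells for no effect and mitoxantrone controls for full effect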
# The depositor's hits bear a star; ? = inconclusive; / = no result shown; ! = not confirmed by another sample; [ ] = another dose, or the depositor's remark. An excerpt weighted towards active compounds, which were near 2.3% of everything screened.
SMILES,FN deposition inh,EWS-Fli block,CFTR F508del cor,HIV Env fusion,PGC1a acetyl inh,PAX8 inh HTS
COc1ccc(-c2coc3c(C(=O)NCCc4ccccc4)cccc23)c(C)c1,-11,-32,0,55*,-8,8
O=P(CCCCCCCCCP(=O)(c1ccccc1)c1ccccc1)(c1ccccc1)c1ccccc1,9,/,/,-232,78*,80*
N=c1ccn2c(n1)O[C@H]1[C@@H](CO)[C@H](O)O[C@H]12,0,48,5,48,24,52
CCN(CC)C(=O)CCCOc1ccc(Cl)cc1Cl,/,/,/,-199,/,/
COc1ccc(S(=O)(=O)N2C[C@@H](O)COC[C@H]3O[C@H](CC(=O)NCCCN4CCOCC4)CC[C@@H]32)cc1,7,-6,-1,/,3,-1
Brc1ccc(-c2c[n+]3c(n2-c2ccccc2)SCC3)cc1,-2,2,2,-4,-2,2
COc1ccc(CNC(=O)N(C)C[C@H]2OCc3ccccc3-c3ccccc3C(=O)N([C@H](C)CO)C[C@@H]2C)cc1,-5,0,0,72*[16.7 µM],2,9
Cc1ccccc1-c1ccc2c(c1)O[C@H](CN(C)C(=O)Nc1ccc(C(F)(F)F)cc1)[C@H](C)CN([C@H](C)CO)S2(=O)=O,6,15,-6,72*[16.7 µM],17,83*
O=C(C[C@H]1CC[C@H](NC(=O)NC2CCCCC2)[C@H](CO)O1)NCc1ccc(Cl)cc1,-7,4,-1,3[16.7 µM],54*,-6
CCN(CC)C1Oc2cc3c(cc2C(c2cccc(OC)c2O)C1C)OCO3 (stereo not drawn),9,17,-2,16,/,0
C(=C\c1ccc2ccccc2n1)/c1ccccc1,-12,74*,-33,-162,/,-7
C[C@@H]1CN([C@@H](C)CO)C(=O)c2cccc(NC(=O)c3ccc(-c4nccs4)cc3)c2O[C@H]1CN(C)CC1CC1,-3,8,1,57*[16.7 µM],1,/
CC(=O)N1[C@@H]2c3ccc(-c4ccc(F)cc4)c(=O)n3C[C@@H]2[C@@H](CO)[C@@H]1C(=O)N(C)C,/,3,-2,/,/,3
CC(=O)N(C)C[C@H]1Oc2ncc(C#C[C@H](C)O)cc2C(=O)N([C@@H](C)CO)C[C@@H]1C,-1,-4,2,3[16.7 µM],-5,/
Cc1cc(C(=O)N2CC=C(c3ccccc3)CC2)c2ccccc2n1,4,72*,9.9*,-29,/,46
COCC(=O)N(C)C[C@@H]1Oc2cc(C#C[C@@H](C)O)ccc2S(=O)(=O)N([C@H](C)CO)C[C@H]1C,7,1,1,-4[16.7 µM],11,/
COc1ccccc1N(C(=O)CCl)c1cn(C(C)=O)c2ccccc12,-1,28,-10,24,/,114*
O=[N+]([O-])c1ccc(O)c(C(C#Cc2ccccc2)N2CCOCC2)c1 (stereo not drawn),11,-24,0,89*,-1,-90
Cc1ccc(-c2ccc3c(c2)O[C@H](CN(C)C(=O)Nc2ccc(F)cc2)[C@H](C)CN([C@H](C)CO)S3(=O)=O)cc1,2,18,1,-18[16.7 µM],7,/
NC(N)=N/N=C/c1ccc(Br)cc1,-2,56*,6,7,/,-15
CS(=O)(=O)N(Cc1ccc(Cl)cc1)c1ccc(C(=O)NCCSc2ccccn2)cc1,-7,/,/,85*,6,22
COc1ccccc1N(CC(=O)N/N=C/c1ccc(OCC(=O)NCc2ccco2)cc1)S(=O)(=O)c1ccc(C)cc1,/,/,/,/,3,/
C[C@@H]1CCCCO[C@@H](CN(C)Cc2ccc3c(c2)OCO3)[C@@H](C)CN([C@H](C)CO)C(=O)c2cc(NS(=O)(=O)c3ccc(Cl)cc3)ccc2O1,-11,-1,2,4[16.7 µM],6,-17
Cc1ccc(S(=O)(=O)N(C)C[C@H]2Oc3ccc(NC(=O)Nc4ccc(C(F)(F)F)cc4)cc3CC(=O)N([C@@H](C)CO)C[C@H]2C)cc1,3,-8,5,94*[16.7 µM],3,99*
O=C(CCS(=O)(=O)c1ccccc1)Nc1nc2ccc(F)cc2s1,-11,7,-6,3,/,107*
SMILES,FN deposition inh,EWS-Fli block,CFTR F508del cor,HIV Env fusion,PGC1a acetyl inh,PAX8 inh HTS
O=C(Nc1cccc(C(F)(F)F)c1)c1ccc(Cn2cc(Br)cn2)o1,/,/,/,79*,-1,/
O=C(NCCN1CCOCC1)c1ccc(Cl)c(Cl)c1,-5,-4,-5,3,-5,3
C=CCn1c(C)cc(C(=O)Cn2ncc(Cl)c(Cl)c2=O)c1C,9,55*,?,/,?,30
COc1ccc(S(=O)(=O)N2[C@@H]3CNC[C@H]2C3c2ccc(-c3cccc(C)c3)cc2)cc1 (stereo partly drawn),2,-8,1,/,1,10
COc1ccc2c(c1)OC[C@H]1[C@H]2N2C(=O)CN(Cc3ccc(C)cc3)C(=O)[C@@]2(C)[C@H]1c1ccccc1,2,8,4,87*,/,-11
C[C@@H]1CN([C@@H](C)CO)C(=O)Cc2cc(NC(=O)Nc3ccc(C(F)(F)F)cc3)ccc2O[C@H]1CN(C)S(=O)(=O)c1cn(C)cn1,-2,5,-1,22[16.7 µM],16,15
COc1ccccc1C#Cc1ccc2c(c1)O[C@H](CN(C)Cc1ccncc1)[C@H](C)CN([C@@H](C)CO)S2(=O)=O,/,14,2,15[16.7 µM],7,2
COC(=O)[C@]1(C)CCC[C@@]2(C)C3CC[C@]4(OC(C)=O)C[C@@]3(CCC21)CC4=O (stereo partly drawn),7,11,1,0,/,-3
CCn1cc(/C=C/c2cc[n+](C)cc2)c2ccccc21,-83,-16,8,40,-3,77*
O=C(C[C@@H]1CC[C@@H]2[C@H](COC[C@@H](O)CN2C(=O)c2ccncc2)O1)NC1CCC1,0,2,2,-15[16.7 µM],4,-14
O=C(/C=C/c1ccccn1)c1cc(Cl)cc(Cl)c1O,0,1,2,-15,-50,63*
CC(C)(O)c1cn([C@@H]2C[C@@H]3O[C@@H](CO)CC[C@@H]3O[C@@H]2CCc2ccc(-c3ccncc3)cc2)nn1,/,2,2,/,-2,15
COc1ccc(-n2ncc3c(N4CCCCC4)ncnc32)cc1,/,/,/,/,-10,/
COc1cc(OC)cc(-c2nc3ccccc3c(=O)n2OC(=O)c2ccc(C)c(C)c2)c1,-6,-3,9.1*,-2,/,9
CCCNC(=O)C[C@@H]1C[C@@H]2c3cc(NC(=O)CC4CC4)ccc3O[C@@H]2[C@@H](CO)O1,5,5,-4,/,-1,/
COC(=O)c1cnn(-c2nc(OC)cc(OC)n2)c1C,1,-9,/,-35,/,-13
CCCC#Cc1ccc2c(c1)O[C@@H](CN(C)C(=O)c1cnccn1)[C@@H](C)CN([C@@H](C)CO)S2(=O)=O,-9,54*,1,-3[16.7 µM],-4,/
O=C1N[C@H](Cc2ccccc2)COCn2nncc2CC[C@H]1Cc1ccccc1,7,5,/,15[16.7 µM],/,0
CC(C)CC(COCc1cccc(Cl)c1)N1CCN(C(=O)c2ccc(C(F)(F)F)cc2)CCC1=O (stereo not drawn),-2,5,0,59*,-6,17
